Assay outcomes: PubChem BioAssay, The Scripps Research Institute Molecular Screening Center
TCR CD3 inh – inhibitors of human TCR-CD3 interaction; TAMRA-labeled TCR probe fluorescence, biochemical; inhibition, % at 9.4 µM; actives 0.37% (n = 360,000);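 note: recombinant mutant TCR 2C K166C tagged with TAMRA read by polarization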
HTRA1 inhibitor – blocks human HTRA1 serine peptidase. inhibition, % at 5.96 µM. AID 504803. actives 0.5% (n = 340,000). Q92743. recombinant HTRA1, FP-rhodamine activity-based probe, fluorescence polarization; in the data active = inhibition above about 36%
Target sequence (Q92743 whole entry, looked up): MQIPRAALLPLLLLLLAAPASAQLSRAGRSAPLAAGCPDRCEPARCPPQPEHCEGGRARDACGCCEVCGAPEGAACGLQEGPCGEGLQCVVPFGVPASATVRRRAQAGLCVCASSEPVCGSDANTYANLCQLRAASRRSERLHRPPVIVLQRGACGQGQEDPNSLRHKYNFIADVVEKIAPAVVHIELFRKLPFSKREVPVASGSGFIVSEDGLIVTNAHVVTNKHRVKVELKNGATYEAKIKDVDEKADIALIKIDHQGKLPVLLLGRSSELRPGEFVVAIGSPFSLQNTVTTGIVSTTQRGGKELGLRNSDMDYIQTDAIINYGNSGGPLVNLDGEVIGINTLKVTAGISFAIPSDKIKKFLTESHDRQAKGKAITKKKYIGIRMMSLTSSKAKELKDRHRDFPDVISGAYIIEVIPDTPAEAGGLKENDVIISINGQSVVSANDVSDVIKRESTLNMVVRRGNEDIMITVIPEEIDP
SIAE primary – inhibitors of human sialic acid acetylesterase SIAE. SIAE FP-Rh probe binding, fluorescence polarization. inhibition, % at 9.66 µM. actives 0.69% (n = 370,000). AID 1053197;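 active = inhibition above a cutoff: mean of compounds within the control limits plus 3 SD of those, cut at about 17% in these data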
ABHD4 inh – inhibitors of mouse ABHD4; inhibition, % at 8.92 µM; actives 0.54% (n = 370,000); purified mABHD4, FP-Rh probe fluorescence polarization; Q8VD66;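 active = inhibition exceeding the mean over every tested compound plus 3 SD, cut at about 30% in these data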
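system = mouse ABHD4 enzyme, wild type | medium = HEPES pH 7.0, NaCl, Pluronic buffer | also added = FP-Rh probe | incubation = Enzyme–compound pre-incubation 45 min, then probe 60 min, both 25 °C | technique = fluorescence polarization, excitation 525 nm, emission 598 nm, BODIPY TMR filters | controls = S159A mutant high control, sample median low control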
PRMT1 inh – inhibitors of human PRMT1 | inhibition, % at 2.79 µM | recombinant PRMT1, activity-based probe fluorescence polarization | AID 652257 | actives 1.3% (n = 370,000) | Q99873;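 active = inhibition above about 21% made by adding two undisclosed values, limit read from the data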
HTRA1 conf – confirmation of human HTRA1 inhibitors; recombinant HTRA1, FP-rhodamine activity-based probe, fluorescence polarization; inhibition, % at 5.96 µM; actives 66% (n = 1,600); shares compounds with HTRA1 inhibitor; AID 540248;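 active = mean inhibition over three repeats above a set limit taken from the earlier primary screen, cut at about 37% in these data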;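 note: inhibitors block probe binding so polarization drops and inhibition rises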
BSA TAMRA ctr – BSA probe counter-screen for TCR-CD3 inhibitors. AID 652035. inhibition, % at 9.4 µM. TAMRA-labeled BSA probe fluorescence counterscreen. shares compounds with TCR CD3 inh. actives 10% (n = 1,200); in the data active = inhibition above about 23%
TCR-CD3 conf – confirmation of human TCR-CD3 interaction inhibitors. shares compounds with TCR CD3 inh. TAMRA-labeled TCR probe fluorescence binding assay. inhibition, % at 9.4 µM. actives 48% (n = 1,200). AID 652036
ABHD4 confirm – confirmation of mouse ABHD4 inhibitors; inhibition, % at 8.92 µM; shares compounds with ABHD4 inh; actives 55% (n = 1,800); purified mABHD4, FP-Rh probe fluorescence polarization;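 active = mean inhibition across replicates above the hit cutoff set in the primary screen, cut at about 30% in these data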
Hits are given with their value. Rows were chosen to be rich in hits. Some 2.6% of all compounds tested hit in one or more screens of this group. Cut-off read from the data, not from the text of the source, unless noted: active = inhibition above about 19%; inactive = the rest.

Results for CC(C)(N[C@@H](Cc1ccccc1)C(=O)NCCCc1ccccc1)C(=O)NCc1ccccc1 ?
SIAE primary: inactive; ABHD4 inh: inactive; PRMT1 inh: inactive

Results for O=Cc1cc(N=Nc2ccccc2Cl)ccc1O ?
TCR CD3 inh: inactive; HTRA1 inhibitor: 38; SIAE primary: inactive; ABHD4 inh: 30; PRMT1 inh: inactive; HTRA1 conf: 54; ABHD4 confirm: 35

How did O=C(CSc1n[nH]c(-c2ccccc2)n1)c1ccc(O)c(O)c1 do in these assays?
TCR CD3 inh: inactive; HTRA1 inhibitor: 72; SIAE primary: inactive; ABHD4 inh: 34; PRMT1 inh: inactive; HTRA1 conf: 66; ABHD4 confirm: inactive

How did O=S(=O)(NCC1CCCO1)c1ccccc1 (stereo not given) do in these assays?
TCR CD3 inh: inactive; HTRA1 inhibitor: inactive; SIAE primary: inactive; ABHD4 inh: inactive; PRMT1 inh: inactive

How did Oc1cccc(C=NCc2ccccc2)c1O do in these assays?
TCR CD3 inh: 29; HTRA1 inhibitor: 55; SIAE primary: 18; ABHD4 inh: 45; PRMT1 inh: 36; HTRA1 conf: 62; ABHD4 confirm: 43

How did O=C(O)c1ccc(N=Nc2c(O)ccc3ncccc23)cc1 do in these assays?
TCR CD3 inh: inactive; HTRA1 inhibitor: 39; SIAE primary: inactive; ABHD4 inh: 73; PRMT1 inh: inactive; HTRA1 conf: inactive; ABHD4 confirm: 80

How did Cc1ccnc(Nc2nc(-c3ccc(O)c(O)c3)cs2)c1 do in these assays?
TCR CD3 inh: inactive; HTRA1 inhibitor: 74; SIAE primary: inactive; ABHD4 inh: 42; PRMT1 inh: inactive; HTRA1 conf: 85; ABHD4 confirm: 47

How did CCn1c(-c2ccccc2)c[nH]c1=S do in these assays?
TCR CD3 inh: inactive; HTRA1 inhibitor: inactive; SIAE primary: inactive; ABHD4 inh: inactive; PRMT1 inh: inactive

How did CSc1c(N(C)C)c(=O)c1=S do in these assays?
TCR CD3 inh: inactive; SIAE primary: inactive; ABHD4 inh: inactive; PRMT1 inh: inactive

Results for CC[C@@]1(c2ccc(C)cc2)C(=O)N(C(=O)OC(C)C)N1C(=O)OC(C)C ?
SIAE primary: inactive; ABHD4 inh: inactive; PRMT1 inh: inactive

What do the screens show for `C=CCOc1c(Cl)cc(CNc2ccc(N(C)C)cc2)cc1OC`?
TCR CD3 inh: inactive; HTRA1 inhibitor: 48.1; SIAE primary: inactive; ABHD4 inh: 39.6; PRMT1 inh: inactive; HTRA1 conf: inactive; ABHD4 confirm: 45.2

Results for CCOc1ccccc1N1C(=O)CC(Nc2ccc(N3CCOCC3)cc2)C1=O (stereo not given) ?
TCR CD3 inh: inactive; HTRA1 inhibitor: 43.9; SIAE primary: inactive; ABHD4 inh: 45.9; PRMT1 inh: inactive; HTRA1 conf: inactive; ABHD4 confirm: inactive

How did CCOC(=O)Cc1csc(NC(=O)NC2(C(F)(F)F)Oc3cc(Cl)c(Cl)cc3O2)n1 do in these assays?
TCR CD3 inh: inactive; HTRA1 inhibitor: 37; SIAE primary: inactive; ABHD4 inh: 30; PRMT1 inh: inactive; HTRA1 conf: 64; ABHD4 confirm: inactive

How did CC(C)NC(=O)N[C@@H]1C[C@@H]2O[C@H](CO)CC[C@@H]2O[C@@H]1CCc1ccc(-c2ccccc2F)cc1 do in these assays?
SIAE primary: inactive; ABHD4 inh: inactive; PRMT1 inh: inactive

What do the screens show for `CCN(CC)c1ccc(N=Cc2ccc(N(CC)CC)cc2O)cc1`?
TCR CD3 inh: inactive; HTRA1 inhibitor: 65; SIAE primary: inactive; ABHD4 inh: 39; PRMT1 inh: 24; HTRA1 conf: inactive; ABHD4 confirm: inactive

Results for CN(C)c1cc2c(c(N(C)C)c1)C(=O)c1ccccc1C2=O ?
TCR CD3 inh: inactive; HTRA1 inhibitor: 41; SIAE primary: inactive; ABHD4 inh: 41; PRMT1 inh: inactive; HTRA1 conf: 50; ABHD4 confirm: 33

How did O=C1OC(c2ccccc2)Sc2ccccc21 (stereo not given) do in these assays?
TCR CD3 inh: inactive; HTRA1 inhibitor: inactive; SIAE primary: inactive; ABHD4 inh: inactive; PRMT1 inh: inactive

How did O=C(Nc1ccc(F)cc1)OCc1cn(Cc2cccc(Cl)c2)nn1 do in these assays?
SIAE primary: inactive; ABHD4 inh: inactive; PRMT1 inh: inactive

What do the screens show for `Cc1cc(SCC(=O)c2ccc(O)c(O)c2)nc2ccccc12`?
TCR CD3 inh: 29; HTRA1 inhibitor: 54; SIAE primary: inactive; ABHD4 inh: 39; PRMT1 inh: 24; HTRA1 conf: 69; BSA TAMRA ctr: inactive; TCR-CD3 conf: 24; ABHD4 confirm: inactive

What do the screens show for `CC(=O)C1C(=O)c2c(cccc2[N+](=O)[O-])C1=Nc1ccc(S(N)(=O)=O)cc1` (stereo not given)?
TCR CD3 inh: inactive; HTRA1 inhibitor: 39.1; SIAE primary: inactive; ABHD4 inh: 38.3; PRMT1 inh: inactive; HTRA1 conf: inactive; ABHD4 confirm: 33.6

Results for Cc1cc(C)nc(SC2CC(=O)N(c3ccc(C)c(C)c3)C2=O)n1 (stereo not given) ?
TCR CD3 inh: inactive; HTRA1 inhibitor: inactive; SIAE primary: inactive; ABHD4 inh: inactive; PRMT1 inh: inactive

How did CN1C2C=C3C(C#N)=C(N)C(C#N)(C#N)[C@H](c4c(F)cccc4F)[C@H]3C1CC2 (stereo not given in full) do in these assays?
TCR CD3 inh: inactive; HTRA1 inhibitor: inactive; SIAE primary: inactive; ABHD4 inh: inactive; PRMT1 inh: inactive

How did Cc1cccc(NC(=O)CN2C(=O)CCSc3ccccc32)c1C do in these assays?
SIAE primary: inactive; ABHD4 inh: inactive; PRMT1 inh: inactive

How did COC(=O)c1cc(-c2ccc(F)c(Cl)c2)c(=O)n2c1CCC2 do in these assays?
SIAE primary: inactive; ABHD4 inh: inactive; PRMT1 inh: inactive

Results for Cc1[nH]c(N=Nc2ccccc2)nc1N=Nc1ccccc1 ?
TCR CD3 inh: inactive; HTRA1 inhibitor: 74; SIAE primary: inactive; ABHD4 inh: 45; PRMT1 inh: inactive; HTRA1 conf: 75; ABHD4 confirm: 62
